Laboratory results: ChEMBL document CHEMBL1157473, “Identification of 4-benzylamino-2-[(4-morpholin-4-ylphenyl)amino]pyrimidine-5-carboxamide derivatives as potent and orally bioavailable STAT6 inhibitors” (Bioorg Med Chem, 2008)

Target: T1, Signal transducer and activator of transcription 6 (Homo sapiens, UniProt P42226)
T1 sequence (P42226 whole entry): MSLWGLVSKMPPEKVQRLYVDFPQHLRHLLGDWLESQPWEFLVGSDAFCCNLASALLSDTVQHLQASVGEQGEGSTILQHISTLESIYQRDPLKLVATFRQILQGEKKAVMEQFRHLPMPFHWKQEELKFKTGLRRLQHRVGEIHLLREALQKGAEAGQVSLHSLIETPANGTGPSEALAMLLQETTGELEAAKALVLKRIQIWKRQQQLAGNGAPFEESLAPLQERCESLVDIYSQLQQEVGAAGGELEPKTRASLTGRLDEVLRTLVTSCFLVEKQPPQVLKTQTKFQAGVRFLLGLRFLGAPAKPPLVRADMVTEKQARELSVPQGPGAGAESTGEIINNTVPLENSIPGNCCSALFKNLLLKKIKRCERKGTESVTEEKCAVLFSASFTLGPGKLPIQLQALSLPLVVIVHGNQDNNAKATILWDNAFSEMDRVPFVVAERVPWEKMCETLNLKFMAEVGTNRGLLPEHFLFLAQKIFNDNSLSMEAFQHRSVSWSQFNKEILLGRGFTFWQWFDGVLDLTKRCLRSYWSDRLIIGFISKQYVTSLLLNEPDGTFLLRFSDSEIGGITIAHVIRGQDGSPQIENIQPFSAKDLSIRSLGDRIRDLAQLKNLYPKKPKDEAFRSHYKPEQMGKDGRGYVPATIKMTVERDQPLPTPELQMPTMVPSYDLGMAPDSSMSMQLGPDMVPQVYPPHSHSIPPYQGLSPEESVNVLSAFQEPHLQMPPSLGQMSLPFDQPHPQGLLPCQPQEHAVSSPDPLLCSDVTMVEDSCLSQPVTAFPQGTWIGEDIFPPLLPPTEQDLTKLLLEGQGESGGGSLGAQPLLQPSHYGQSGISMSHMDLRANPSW
Test: Inhibition of STAT6 activation in FW4 reporter cells
Format: cell-based
Settings: not given

SMILES | IC50
NC(=O)c1cnc(Nc2ccc(CCCO)cc2)nc1NCc1ccccc1 | 81 nM
CS(=O)(=O)c1ccccc1CNc1nc(Nc2ccc(N3CCOCC3)cc2)ncc1C(N)=O | 2000 nM
NC(=O)c1cnc(Nc2ccc(N3CCC(O)C3)cc2)nc1NCc1ccccc1 (stereo not drawn) | 98 nM
NC(=O)c1cnc(Nc2ccc(N3CCOCC3)cc2)nc1NCc1cccc(Cl)c1 | 36 nM
NC(=O)c1cnc(Nc2ccc(N3CCOCC3)cc2)nc1NCc1cccc(O)c1 | 19 nM
CSc1ccccc1CNc1nc(Nc2ccc(N3CCOCC3)cc2)ncc1C(N)=O | 23 nM
NC(=O)c1cnc(Nc2ccc(N3CCNCC3)cc2)nc1NCc1ccccc1 | 7 nM
CN1CCN(c2ccc(Nc3ncc(C(N)=O)c(NCc4ccccc4)n3)cc2)CC1 | 6.2 nM
Cc1ccccc1CNc1nc(Nc2ccc(N3CCOCC3)cc2)ncc1C(N)=O | 11 nM
NC(=O)c1cnc(Nc2ccc(N3CCOCC3)cc2)nc1NCc1cccc(C(F)(F)F)c1 | 130 nM
CN1CCC(c2ccc(Nc3ncc(C(N)=O)c(NCc4ccccc4)n3)cc2)CC1 | 17 nM
NC(=O)c1cnc(Nc2ccc(CCO)cc2)nc1NCc1ccccc1 | 95 nM
NC(=O)c1cnc(Nc2ccc(N3CCCCC3)cc2)nc1NCc1ccccc1 | 120 nM
CC(=O)Nc1ccccc1CNc1nc(Nc2ccc(N3CCOCC3)cc2)ncc1C(N)=O | 5200 nM
COc1ccccc1CNc1nc(Nc2ccc(N3CCOCC3)cc2)ncc1C(N)=O | 8.2 nM
NC(=O)c1cnc(Nc2ccc(N3CCOCC3)cc2)nc1NCc1ccccc1O | 22 nM
NC(=O)c1cnc(Nc2ccc(N3CCOCC3)cc2)nc1NCc1ccccc1[N+](=O)[O-] | 38 nM
COc1cccc(CNc2nc(Nc3ccc(N4CCOCC4)cc3)ncc2C(N)=O)c1 | 25 nM
NC(=O)c1cnc(Nc2ccc(N3CCC(O)CC3)cc2)nc1NCc1ccccc1 | 16 nM
NC(=O)c1cnc(NCCc2cc(Cl)c(O)c(Cl)c2)nc1NCc1ccccc1 | 61 nM
NC(=O)c1cnc(Nc2ccc(N3CCCC3)cc2)nc1NCc1ccccc1 | 650 nM

The remaining lines, values ahead:

IC50 | SMILES
1.8 nM | NC(=O)c1cnc(Nc2ccc(N3CCOCC3)cc2)nc1NCc1cc(F)cc(F)c1F
650 nM | NC(=O)c1cnc(Nc2ccc(N3CCOCC3)cc2)nc1NCc1ccc(F)cc1
1.6 nM | NC(=O)c1cnc(Nc2ccc(N3CCOCC3)cc2)nc1NCc1cc(F)ccc1F
2.1 nM | NC(=O)c1cnc(Nc2ccc(N3CCOCC3)cc2)nc1NCc1cccc(F)c1F
25 nM | NC(=O)c1cnc(Nc2ccc(N3CCOCC3)cc2)nc1NCc1ccccc1C(F)(F)F
310 nM | NC(=O)c1cnc(Nc2ccc(N3CCOCC3)cc2)nc1NCc1ccc(F)cc1F
1.8 nM | NC(=O)c1cnc(Nc2ccc(N3CCOCC3)cc2)nc1NCc1cccc(F)c1
2.2 nM | NC(=O)c1cnc(Nc2ccc(N3CCOCC3)cc2)nc1NCc1c(F)cccc1F
7.9 nM | NC(=O)c1cnc(Nc2ccc(N3CCOCC3)cc2)nc1NCc1ccccc1Cl
1.4 nM | NC(=O)c1cnc(Nc2ccc(N3CCOCC3)cc2)nc1NCc1ccccc1F
5.5 nM | NC(=O)c1cnc(Nc2ccc(N3CCOCC3)cc2)nc1NCc1cc(F)cc(F)c1
310 nM | NC(=O)c1cnc(Nc2ccc(N3CCOCC3)cc2)nc1NCc1ccccc1N

Tested on: not listed separately
Test: Clearance in BALB/c mouse at 1 mg/kg, iv
Format: ADME, organism-based
Design: dose 1 mg/kg, route intravenous
Settings: in vivo
How it was run: (§1)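 Overnight-fasted 8-week-old female Balb/c mice were given 1 mg/kg by tail-vein injection at 10 mL/kg, in a Cremophor EL/saline-based vehicle. Plasma was extracted by solid-phase extraction and analysed by HPLC-MS-MS.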

clearance | SMILES
59.6 mL/min/kg | NC(=O)c1cnc(Nc2ccc(N3CCOCC3)cc2)nc1NCc1ccccc1
168 mL/min/kg | NC(=O)c1cnc(NCCc2cc(Cl)c(O)c(Cl)c2)nc1NCc1ccccc1

Tested on: not listed separately
Test: Half life in BALB/c mouse at 1 mg/kg, iv
Format: ADME, organism-based
Design: dose 1 mg/kg, route intravenous
Settings: in vivo
How it was run: as §1

half-life | SMILES
45.6 min | NC(=O)c1cnc(Nc2ccc(N3CCOCC3)cc2)nc1NCc1ccccc1
3.6 min | NC(=O)c1cnc(NCCc2cc(Cl)c(O)c(Cl)c2)nc1NCc1ccccc1

Tested on: not listed separately
Test: Volume of distribution in BALB/c mouse at 1 mg/kg, iv
Format: ADME, organism-based
Design: dose 1 mg/kg, route intravenous
Settings: in vivo
How it was run: as §1

Vd | SMILES
3.91 L/kg | NC(=O)c1cnc(Nc2ccc(N3CCOCC3)cc2)nc1NCc1ccccc1
0.931 L/kg | NC(=O)c1cnc(NCCc2cc(Cl)c(O)c(Cl)c2)nc1NCc1ccccc1

Tested on: not listed separately
Test: Oral bioavailability in BALB/c mouse at 10 mg/kg
Format: ADME, organism-based
Settings: in vivo
How it was run: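 Oral dose of 10 mg/kg in 0.5% methylcellulose (10 mL/kg) to overnight-fasted 8-week-old female Balb/c mice, against a 1 mg/kg iv dose. Blood was sampled from the vena cava at 0.25 to 24 h. Plasma was assayed by solid-phase extraction and HPLC-MS-MS.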

bioavailability | SMILES
1% | NC(=O)c1cnc(NCCc2cc(Cl)c(O)c(Cl)c2)nc1NCc1ccccc1

Tested on: not listed separately
Test: Oral bioavailability in BALB/c mouse at 3 mg/kg
Format: ADME, organism-based
Settings: in vivo
How it was run: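 Mice were 8-week-old female Balb/c, fasted overnight, given 3 mg/kg po in 0.5% methylcellulose (10 mL/kg), with 1 mg/kg iv as reference. Vena cava blood was collected at 0.25 to 24 h. Plasma was extracted by solid-phase extraction and quantified by HPLC-MS-MS.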

bioavailability | SMILES
30% | NC(=O)c1cnc(Nc2ccc(N3CCOCC3)cc2)nc1NCc1ccccc1

Tested on: not listed separately
Test: Dissociation constant, pKa of the compound
Format: physicochemical
Settings: not given

SMILES | pKa
Oc1c(Cl)cccc1Cl [2,6-DICHLOROPHENOL] | 7.15
Oc1ccccc1Cl [2-CHLOROPHENOL] | 9.13
